{"data": "Measurements gathered from unrelated publications", "cell line": "HEK293", "effect on": "cell growth or viability"}
{"SMILES": "CC(=O)Oc1ccc2oc(=O)cc(CSC(C)=O)c2c1", "method": "MTT", "time": "36 h", "IC50": "> 20 µM"}
{"SMILES": "CC(=O)O[C@H](C)C(=O)CCCCC[C@@H]1NC(=O)[C@H]2CCCN2C(=O)[C@H](Cc2ccccc2)NC(=O)C(C)(C)NC1=O", "method": "XTT", "IC50": "0.006 µM"}
{"SMILES": "Cc1[nH]c(C)c(-c2ccc(C(=O)c3ccc(Cl)cc3)cc2)c(=O)c1Br", "IC50": "> 10 µM"}
{"SMILES": "Cc1c(C)c2c(O)cc(O)cc2oc1=O", "method": "MTT", "time": "36 h", "IC50": "> 20 µM"}
{"SMILES": "Cc1nc2ccccc2c(O)c1-c1ccc(Cl)cc1", "IC50": "> 10 µM"}
{"SMILES": "C[C@@H](O)C(=O)CCCCC[C@@H]1NC(=O)[C@H]2CCCN2C(=O)[C@H](Cc2ccccc2)NC(=O)C(C)(C)NC1=O", "method": "XTT", "IC50": "0.04 µM"}
{"SMILES": "O=c1cc(CCl)c2cc(O)ccc2o1", "method": "MTT", "time": "36 h", "IC50": "> 20 µM"}
{"SMILES": "c1ccc2c(OCCCCCCN3CCCCCC3)cccc2c1", "time": "48 h", "IC50": "11.8 µM"}
{"SMILES": "O=C(c1cc(-c2cccs2)[nH]n1)N1CCN(S(=O)(=O)c2ccc(Cl)s2)CC1", "IC50": "> 10 µM"}
{"SMILES": "CCCc1ccc(OCCCCCN2CCCCCC2)cc1", "time": "48 h", "IC50": "33.3 µM"}
{"SMILES": "CCCCCCCCc1c(C)[nH]c(C)c(C#N)c1=O", "IC50": "> 10 µM"}
{"SMILES": "CC(=O)SCc1cc(=O)oc2ccc(O)cc12", "method": "MTT", "time": "36 h", "IC50": "> 20 µM"}
{"SMILES": "C[C@@H](O)C(=O)CCCCCCC(=O)Nc1ccccc1", "method": "XTT", "IC50": "35.6 µM"}
{"SMILES": "COc1cccc2c1C(=O)c1c(O)c3c(c(O)c1C2=O)C[C@@](O)(C(=O)CO)C[C@@H]3O[C@H]1C[C@H](N)[C@H](O)[C@H](C)O1", "method": "MTT", "time": "24 h", "IC50": "> 40 µM"}
